Laboratory results as given in publication PMC12062833 (RSC Medicinal Chemistry, 2025).
Values after ≈ are worked out from the molar mass of the structure shown.

Experiments:
Format in all cases: cell-based
[1] = tested on: Escherichia coli (ATCC 25922); assay: Antibacterial MIC, macrodilution method, E. coli; settings: ATCC25922, read-out: MIC E. coli
Outline: (§1)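 CLSI M07-A9 tube macrodilution. Strains were grown overnight on nutrient agar at 37 °C, and colonies were suspended in Mueller-Hinton broth. Inoculum was 1 × 10^6 per mL (5 × 10^5 per mL in test). DMSO stock was 5120 μg/mL. Final concentrations were 256 to […] in 2 mL. Tubes were incubated at 37 °C for 16–20 h. Controls were inoculum with and without 1% DMSO, and broth alone.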

[2] = tested on: LN-229 glioblastoma cells; assay: Antiproliferative assay; settings: Homo sapiens, LN-229, 72 h, read-out: IC50 LN-229
Outline: (§2)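 Adherent lines were seeded at 500 (Capan-1), 1000 (LN-229, HCT-116) or 1500 (NCI-H460) cells/well and dosed after overnight incubation. Suspension lines were seeded at 2500 (HL-60, K-562, Z-138) or 5500 (DND-41) cells/well directly onto compound. Seven 5-fold concentrations ran from 100 to 0.006 μM for 72 h. Viability was read as MTS absorbance at 490 nm after 3 h, and IC50 was derived from OD values. Two independent experiments.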

[3] = tested on: HCT-116 colon carcinoma cells; assay: Antiproliferative assay; settings: Homo sapiens, HCT-116, 72 h, read-out: IC50 HCT-116
Outline: as §2

[4] = tested on: NCI-H460 non-small cell lung cancer cells; assay: Antiproliferative assay; settings: Homo sapiens, NCI-H460, 72 h, read-out: IC50 NCI-H460
Outline: as §2

[5] = tested on: Capan-1 pancreatic adenocarcinoma cells; assay: Antiproliferative assay; settings: Homo sapiens, CAPAN-1, 72 h, read-out: IC50 Capan-1
Outline: as §2

[6] = tested on: Pseudomonas aeruginosa (ATCC 9027); assay: Antibacterial MIC, macrodilution method, P. aeruginosa; settings: ATCC9027, read-out: MIC P. aeruginosa
Outline: as §1

[7] = tested on: HL-60 acute myeloid leukemia cells; assay: Antiproliferative assay; settings: Homo sapiens, HL-60, 72 h, read-out: IC50 HL-60
Outline: as §2

[8] = tested on: K-562 chronic myeloid leukemia cells; assay: Antiproliferative assay; settings: Homo sapiens, K562, 72 h, read-out: IC50 K-562
Outline: as §2

[9] = tested on: Klebsiella pneumoniae (ATCC 27736); assay: Antibacterial MIC, macrodilution method, K. pneumoniae; settings: ATCC27736, read-out: MIC K. pneumoniae
Outline: as §1

[10] = tested on: Staphylococcus aureus (ATCC 25923); assay: Antibacterial MIC, macrodilution method, S. aureus; settings: ATCC25923, read-out: MIC S. aureus
Outline: as §1

Row | Structure (SMILES) | MIC [1] | IC50 [2] | IC50 [3] | IC50 [4] | IC50 [5] | MIC [6] | IC50 [7] | IC50 [8] | MIC [9] | MIC [10]
1 | Fc1ccc2nc(-c3ccc(OCc4cn(CCN5CCOCC5)nn4)c(F)c3)[nH]c2c1 [Compound 33, 4-(2-(4-((2-Fluoro-4-(6-fluoro-1H-benzo[d]imidazol-2-yl)phenoxy)methyl)-1H-1,2,3-triazol-1-yl)ethyl)morpholine] | > 256 µg/mL | > 100 µM | > 100 µM | > 100 µM | 47 ± 4.3 µM | > 256 µg/mL | 65.1 ± 2.8 µM | 29.6 ± 1.9 µM | > 256 µg/mL | > 256 µg/mL
2 | Clc1ccc2nc(-c3ccc(OCc4cn(CCN5CCOCC5)nn4)cc3)[nH]c2c1 [Compound 29, 4-(2-(4-((4-(6-Chloro-1H-benzo[d]imidazol-2-yl)phenoxy)methyl)-1H-1,2,3-triazol-1-yl)ethyl)morpholine] | > 256 µg/mL | > 100 µM | > 100 µM | > 100 µM | > 100 µM | > 256 µg/mL | ≥ 98.1 µM | > 100 µM | > 256 µg/mL | > 256 µg/mL
3 | O=C(O)c1cn(C2CC2)c2cc(N3CCNCC3)c(F)cc2c1=O [CIP, ciprofloxacin, reference compound] | < 0.125 µg/mL | – | – | – | – | 0.5 µg/mL (≈ 1.51 µM) | – | – | > 256 µg/mL | 0.5 µg/mL (≈ 1.51 µM)
4 | Fc1cc(-c2nc3ccccc3[nH]2)ccc1OCCN1CCOCC1 [Compound 21, 4-(2-(4-(1H-Benzo[d]imidazol-2-yl)-2-fluorophenoxy)ethyl)morpholine] | – | > 100 µM | > 100 µM | > 100 µM | > 100 µM | – | > 100 µM | > 100 µM | – | –
5 | O=C(COc1ccc(-c2nc3ccc(F)cc3[nH]2)cc1)N1CCOCC1 [Compound 20, 2-(4-(6-Fluoro-1H-benzo[d]imidazol-2-yl)phenoxy)-1-morpholinoethan-1-one] | – | > 100 µM | > 100 µM | > 100 µM | > 100 µM | – | > 100 µM | > 100 µM | – | –
6 | CC(C)(O/N=C(\C(=O)N[C@@H]1C(=O)N2C(C(=O)[O-])=C(C[n+]3ccccc3)CS[C@H]12)c1csc(N)n1)C(=O)O [CAZ, ceftazidime, reference compound] | 0.5 µg/mL (≈ 0.915 µM) | – | – | – | – | 2 µg/mL (≈ 3.66 µM) | – | – | 256 µg/mL (≈ 468 µM) | 64 µg/mL (≈ 117 µM)

Second part, the molecule after the results:

Row | MIC [1] | IC50 [2] | IC50 [3] | IC50 [4] | IC50 [5] | MIC [6] | IC50 [7] | IC50 [8] | MIC [9] | MIC [10] | Structure (SMILES)
7 | > 256 µg/mL | > 100 µM | > 100 µM | > 100 µM | 40.6 ± 2.5 µM | > 256 µg/mL | 66.1 ± 4 µM | 73 ± 3 µM | > 256 µg/mL | > 256 µg/mL | Fc1cc(-c2nc3ccccc3[nH]2)ccc1OCc1cn(CCN2CCOCC2)nn1 [Compound 31, 4-(2-(4-((4-(1H-Benzo[d]imidazol-2-yl)-2-fluorophenoxy)methyl)-1H-1,2,3-triazol-1-yl)ethyl)morpholine]
8 | > 256 µg/mL | > 100 µM | > 100 µM | > 100 µM | > 100 µM | > 256 µg/mL | > 100 µM | > 100 µM | > 256 µg/mL | > 256 µg/mL | O=C(COc1ccc(-c2nc3ccccc3[nH]2)cc1)N1CCOCC1 [Compound 14, 2-(4-(1H-Benzo[d]imidazol-2-yl)phenoxy)-1-morpholinoethan-1-one]
9 | – | 0.03 µM | 3.7 ± 0.3 µM | 6.1 ± 1.1 µM | 3.4 ± 0.9 µM | – | 0.8 ± 0.2 µM | 4 ± 1.3 µM | – | – | COc1cc([C@@H]2c3cc4c(cc3[C@@H](O[C@@H]3O[C@@H]5CO[C@@H](C)O[C@H]5[C@H](O)[C@H]3O)[C@H]3COC(=O)[C@H]23)OCO4)cc(OC)c1O [Etoposide, reference compound]
10 | – | 44.1 ± 5.3 µM | 61.1 ± 0.7 µM | 37.2 ± 4.3 µM | 39.1 ± 2.1 µM | – | 51.9 ± 5.9 µM | 27.6 ± 3.3 µM | – | – | CCN(CC)CCOc1ccc(-c2nc3ccc(F)cc3[nH]2)cc1 [Compound 18, N,N-Diethyl-2-(4-(6-fluoro-1H-benzo[d]imidazol-2-yl)phenoxy)ethan-1-amine]
